# Measured values: PMC4567406 (Journal of medicinal chemistry, 2015)
# Entries after “also recorded” stand apart in the source; their conditions may differ.
# Columns and labels:
# [1] = system: BXD-3752 glioma cells without an IDH1 mutation; assay: Proliferation of glioma stem-like cells; type: cell-based; details: BXD-3752, no IDH1 mutation, 14 days
# [2] = system: IDH1 mutated cancer cells; details: cited from earlier work
# [3] = system: BT142 glioma cells with IDH1 R132H mutation; assay: Proliferation of glioma stem-like cells; type: cell-based; details: 14 days
# IDH1(R132H) [4] = target: T1, IDH1(R132H) (Homo sapiens, UniProt O75874, R132H); assay: IDH1; type: biochemical; details: for Fold less active than compound 4: IDH1(R132H) Ki compared with compound 4
# How it was run: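 E. coli-expressed, column-purified IDH1(R132H) (100 nM) in 50 mM HEPES pH 7.5 with 4 mM MgCl2, 100 µM NADPH and graded inhibitor. After 5 min preincubation, 1 mM α-KG was added to start the reaction. NADPH consumption was read at 340 nm every 30 s. IC50s came from dose-response fits. Ki was derived by Cheng-Prusoff (Km 0.965 mM), or by Morrison tight-binding fitting when IC50 <1 µM. Values are means of ≥3 independent runs.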
# [5] = system: HT1080 cells (IDH1 R132C); assay: D2HG production inhibition in HT1080 cells; type: cell-based, human; details: treated 2 days (48h)
# How it was run: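 HT1080 cells (10^5/well) grown in DMEM with 10% dialyzed FBS and exposed to increasing test-compound concentrations for 48h. Culture medium was collected, diluted with MeOH and centrifuged (20,000 rpm, 3 min). D2HG in the supernatant was quantified by HPLC-MS.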
# [6] = system: HT1080 cells (IDH1 R132C); assay: Histone lysine methylation levels, Western blot; type: cell-based, human; details: treated 4 days
# How it was run: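 After 4 days of test-compound exposure, histones were extracted from treated and control HT1080 cells. Extracts were analysed by Western blot using antibodies to total human histone H3 and to specific methylated lysine marks.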
# IDH1(R132H) [7] = target: T1, IDH1(R132H); assay: Isothermal titration calorimetry; type: binding
# IDH1(R132H) [8] = target: T1, IDH1(R132H); assay: Steady-state enzyme kinetic study; type: biochemical
# [9] = IDH1(R132H) 100 μM without NADPH, 298K
# [10] = IDH1(R132H) 100 μM without NADPH, 298K, pH 7.4
# T1 sequence (O75874 whole entry R132H): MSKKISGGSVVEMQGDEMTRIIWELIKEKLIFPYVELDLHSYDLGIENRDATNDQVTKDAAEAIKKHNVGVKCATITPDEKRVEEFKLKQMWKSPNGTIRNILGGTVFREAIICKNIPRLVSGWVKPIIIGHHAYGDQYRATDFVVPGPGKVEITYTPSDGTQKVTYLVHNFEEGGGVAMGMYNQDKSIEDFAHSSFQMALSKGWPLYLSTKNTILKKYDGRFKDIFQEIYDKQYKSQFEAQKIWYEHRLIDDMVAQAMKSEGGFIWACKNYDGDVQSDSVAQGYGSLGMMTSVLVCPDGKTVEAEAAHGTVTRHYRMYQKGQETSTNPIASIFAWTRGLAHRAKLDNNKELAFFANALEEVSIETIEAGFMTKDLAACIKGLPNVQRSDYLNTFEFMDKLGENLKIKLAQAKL
smiles,measurement,setting,value
"Cc1ccccc1C(C(=O)NC1CCCCC1)N(C(=O)Cn1ccnc1C)c1cccc(F)c1 (stereo not shown) [Compound 1, reference compound]",Effect on proliferation / neurosphere formation of glioma stem-like cells,[1],did not affect neurosphere formation
same,Effect on proliferation of IDH1 mutated cancer cells,[2],can also inhibit proliferation
same,Effect on proliferation / neurosphere formation of glioma stem-like cells,[3],inhibited neurosphere formation; also recorded: can inhibit growth
"O=C1C(=Cc2ccc(O)c(O)c2)NC(=S)N1Cc1ccccc1 [Compound 4, 3-benzyl-5-(3,4-dihydroxybenzylidene)-2-thiohydantoin]",Ki,IDH1(R132H) [4],4.7 µM
COc1ccc(/C=C2/NC(=S)N(c3ccccc3)C2=O)cc1OC [Compound 6],Inhibitory activity against IDH1(R132H) in words,IDH1(R132H) [4],inactive
COc1ccc(CN2C(=O)/C(=C\c3ccc(OC)c(OC)c3)NC2=S)cc1 [Compound 7],Inhibitory activity against IDH1(R132H) in words,IDH1(R132H) [4],inactive
O=C1/C(=C\c2ccc(O)c(O)c2)NC(=S)N1c1ccccc1 [Compound 8],Fold less active than compound 4,IDH1(R132H) [4],~ 3 fold
O=C1/C(=C\c2ccc(O)c(O)c2)NC(=S)N1Cc1ccc(O)cc1 [Compound 9],Fold less active than compound 4,IDH1(R132H) [4],~ 3 fold
O=C1/C(=C\c2cccnc2)NC(=S)N1Cc1ccccc1 [Compound 10],Inhibitory activity against IDH1(R132H) in words,IDH1(R132H) [4],inactive
COc1ccc(/C=C2/NC(=S)N(Cc3ccccc3)C2=O)cn1 [Compound 11],Inhibitory activity against IDH1(R132H) in words,IDH1(R132H) [4],inactive
CN1C(=O)/C(=C\c2ccc(=O)[nH]c2)NC1=S [Compound 16],Effect on production of D2HG,[5],significantly reduced the production of D2HG; also recorded: significantly reduced amount of D2HG
same,Effect on proliferation / neurosphere formation of glioma stem-like cells,[1],did not affect neurosphere formation; also recorded: did not have activity
same,Effect on proliferation / neurosphere formation of glioma stem-like cells,[3],inhibited neurosphere formation; also recorded: significantly inhibit proliferation
O=C1NC(=S)N/C1=C/c1ccc(=O)[nH]c1 [Compound 18],Effect on production of D2HG,[5],significantly reduced the production of D2HG; also recorded: significantly reduced amount of D2HG
same,Effect on proliferation / neurosphere formation of glioma stem-like cells,[1],did not affect neurosphere formation; also recorded: did not have activity
same,"Effect on histone lysine methylation levels (H3K4me3, H3K4me2, H3K27me2, H4K20me2)",[6],significantly reduced methylation levels; also recorded: significantly reduce the methylation levels
same,calculated ΔS of binding,IDH1(R132H) [7]; [9],95.0 J K^−1 mol^−1
same,ΔG of binding,IDH1(R132H) [7]; [9],-7.12 kcal/mol
same,Ka (affinity constant),IDH1(R132H) [7]; [10],168000 M⁻¹
same,ΔH of binding,IDH1(R132H) [7]; [10],-0.359 kcal/mol
same,ΔH of binding,IDH1(R132H) [7]; IDH1(R132H) 133 μM in the presence of NADPH (300 μM),-0.598 kcal/mol
same,Mode of action against the cofactor NADPH,"IDH1(R132H) [8]; variable NADPH, Michaelis-Menten plot",noncompetitive
same,Mode of action against the substrate α-KG,"IDH1(R132H) [8]; variable α-KG, Lineweaver-Burk plot",competitive
same,Effect on proliferation / neurosphere formation of glioma stem-like cells,[3],inhibited neurosphere formation; also recorded: significantly inhibit proliferation
COc1ccc(/C=C2/NC(=S)N(CC(=O)O)C2=O)cn1 [Compound 19],Inhibitory activity against IDH1(R132H) in words,IDH1(R132H) [4],none of these compounds are active
O=C(O)CN1C(=O)/C(=C\c2ccc(=O)[nH]c2)NC1=S [Compound 20],Effect on production of D2HG,[5],did not significantly reduce D2HG
same,"Effect on histone lysine methylation levels (H3K4me3, H3K4me2, H3K27me2, H4K20me2)",[6],did not significantly affect histone methylation levels; also recorded: did not significantly reduce
same,Inhibitory activity against IDH1(R132H) in words,IDH1(R132H) [4],none of these compounds are active
O=C1NC(=S)N/C1=C/c1ccnc(Br)c1 [Compound 32],Inhibitory activity against IDH1(R132H) in words,IDH1(R132H) [4],Loss of activity
COc1ccc(/C=C2/NC(=O)NC2=O)cn1 [Compound 37],Inhibitory activity against IDH1(R132H) in words,IDH1(R132H) [4],Complete loss of activity
O=C1NC(=O)/C(=C\c2ccc(=O)[nH]c2)N1 [Compound 38],Inhibitory activity against IDH1(R132H) in words,IDH1(R132H) [4],Complete loss of activity
NC1=N/C(=C/c2ccc(=O)[nH]c2)C(=O)N1 [Compound 39],Inhibitory activity against IDH1(R132H) in words,IDH1(R132H) [4],inactive
CSC1=N/C(=C/c2ccc(=O)[nH]c2)C(=O)N1 [Compound 40],Inhibitory activity against IDH1(R132H) in words,IDH1(R132H) [4],completely lose the inhibitory activity
CN1C(=O)/C(=C\c2ccc(=O)[nH]c2)N(C)C1=S [Compound 41],Fold activity reduction compared to compound 16,IDH1(R132H) [4]; IDH1(R132H) Ki compared with compound 16,22 fold
